Experimental data as given in ChEMBL document CHEMBL1131473, “A novel class of orally active non-peptide bradykinin B2 receptor antagonists. 1. Construction of the basic framework” (J Med Chem, 1998).

Tested on: not listed separately
Experiment: Compound at a dose of 10 mg/kg was orally administered to rats and Area under curve was reported
Type: ADME, organism-based
Parameters: dose 10 mg/kg, route oral
Conditions: rat, in vivo, po
How it was run: (§1)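 Male Sprague-Dawley rats (3), starved overnight, given compound orally in 0.5% methocel (0.5 mL/100 g). Femoral-artery blood sampled at 0, 0.5, 1, 2, 4 and 6 h. Intravenous arm used a DMSO solution into the femoral vein, sampled 0 min–6 h. Plasma extracted with CHCl3, dried, reconstituted in MeOH and quantified by HPLC peak area against spiked time-0 plasma standards.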

Row | Compound | AUC
1 | CCCC(=O)NCC(=O)N(C)c1ccc(Cl)c(COc2cccn3c(Br)c(C)nc23)c1Cl | 11700 ng·h/mL
2 | Cc1nc2c(OCc3c(Cl)ccc(N(C)C(=O)CNC(=O)CN(C)C)c3Cl)cccn2c1Br | 940 ng·h/mL
3 | CCNC(=O)NCC(=O)N(C)c1ccc(Cl)c(COc2cccn3c(Br)c(C)nc23)c1Cl | 58900 ng·h/mL
4 | CC(=O)NCC(=O)N(C)c1ccc(Cl)c(COc2cccn3c(Br)c(C)nc23)c1Cl.Cl | 3150 ng·h/mL

Tested on: not listed separately
Experiment: Compound at a dose of 10 mg/kg was orally administered to rats and Bioavailability was reported
Type: ADME, organism-based
Conditions: rat, in vivo, po, read-out: BA
How it was run: as §1

Row | Compound | bioavailability
5 | CCCC(=O)NCC(=O)N(C)c1ccc(Cl)c(COc2cccn3c(Br)c(C)nc23)c1Cl | 90%
6 | Cc1nc2c(OCc3c(Cl)ccc(N(C)C(=O)CNC(=O)CN(C)C)c3Cl)cccn2c1Br | 32.8%
7 | CCNC(=O)NCC(=O)N(C)c1ccc(Cl)c(COc2cccn3c(Br)c(C)nc23)c1Cl | 75%

Tested on: not listed separately
Experiment: Compound at a dose of 10 mg/kg was orally administered to rats and maximum plasma concentration was reported
Type: ADME, organism-based
Parameters: dose 10 mg/kg, route oral
Conditions: rat, po
How it was run: as §1

Row | Compound | Cmax
8 | CCCC(=O)NCC(=O)N(C)c1ccc(Cl)c(COc2cccn3c(Br)c(C)nc23)c1Cl | 9970 ng/mL
9 | Cc1nc2c(OCc3c(Cl)ccc(N(C)C(=O)CNC(=O)CN(C)C)c3Cl)cccn2c1Br | 290 ng/mL
10 | CCNC(=O)NCC(=O)N(C)c1ccc(Cl)c(COc2cccn3c(Br)c(C)nc23)c1Cl | 52600 ng/mL
11 | CC(=O)NCC(=O)N(C)c1ccc(Cl)c(COc2cccn3c(Br)c(C)nc23)c1Cl.Cl | 3640 ng/mL

Tested on: not listed separately
Experiment: Compound at a dose of 10 mg/kg was orally administered to rats and Half-life value was reported
Type: ADME, organism-based
Parameters: dose 10 mg/kg, route oral
Conditions: rat, in vivo, po
How it was run: as §1

Row | Compound | half-life
12 | CCCC(=O)NCC(=O)N(C)c1ccc(Cl)c(COc2cccn3c(Br)c(C)nc23)c1Cl | 18 min
13 | Cc1nc2c(OCc3c(Cl)ccc(N(C)C(=O)CNC(=O)CN(C)C)c3Cl)cccn2c1Br | 18 min
14 | CCNC(=O)NCC(=O)N(C)c1ccc(Cl)c(COc2cccn3c(Br)c(C)nc23)c1Cl | 30 min
15 | CC(=O)NCC(=O)N(C)c1ccc(Cl)c(COc2cccn3c(Br)c(C)nc23)c1Cl.Cl | 25.2 min

Molecular target: T1, B2 bradykinin receptor (Cavia porcellus, UniProt O70526)
T1 sequence (O70526 whole entry): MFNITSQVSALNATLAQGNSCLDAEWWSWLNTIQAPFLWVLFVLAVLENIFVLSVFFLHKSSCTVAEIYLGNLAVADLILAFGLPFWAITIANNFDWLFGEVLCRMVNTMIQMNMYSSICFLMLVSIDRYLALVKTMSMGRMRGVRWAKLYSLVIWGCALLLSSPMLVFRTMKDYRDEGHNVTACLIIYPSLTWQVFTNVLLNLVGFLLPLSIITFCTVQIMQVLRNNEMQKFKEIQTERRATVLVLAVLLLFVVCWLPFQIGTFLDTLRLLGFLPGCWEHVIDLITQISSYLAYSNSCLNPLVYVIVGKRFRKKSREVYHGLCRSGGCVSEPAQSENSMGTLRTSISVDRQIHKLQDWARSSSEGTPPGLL
Experiment: In vitro for inhibition of specific binding of [3H]BK (0.06 nM) to bradykinin receptor B2 in guinea pig ileum membrane preparations.
Type: cell membranes
Conditions: not given
How it was run: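 Ileal membranes from male Hartley guinea pigs, prepared in TES/1,10-phenanthroline pH 6.8 by 1000g then 100000g spins. Assay buffer held bacitracin, DTT, 1 μM captopril and 0.1% BSA. Membranes (0.2 mg protein/mL) incubated with [3H]BK (final 0.06 nM) and varying compound concentrations for 60 min at room temperature. Bound ligand filtered on GF/B and counted by scintillation; nonspecific binding taken with 1 μM unlabeled BK.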

Row | Compound | IC50
16 | Cc1nc2c(OCc3c(Cl)ccc(N(C)C(=O)CNC(=O)CN(C)C)c3Cl)cccn2c1Br | 2.4 nM
17 | CCOC(=O)c1c(C)nc2c(OCc3c(Cl)cccc3Cl)cccn12 | > 100000 nM
18 | Cc1nc2c(OCc3c(Cl)ccc(N(C)S(C)(=O)=O)c3Cl)cccn2c1Br | 2100 nM
19 | C#CCOCc1c(C)nc2c(OCc3c(Cl)cccc3Cl)cccn12 | 7600 nM
20 | Cc1nc2c(OCc3c(F)cccc3Cl)cccn2c1Br | 1500 nM
21 | Clc1cccc(Cl)c1COc1cccn2ccnc12 | 31000 nM
22 | Cc1nc2c(OCc3c(Cl)cccc3Cl)cccn2c1CO | 7500 nM
23 | CC(=O)NC(C)C(=O)N(C)c1ccc(Cl)c(COc2cccn3c(Br)c(C)nc23)c1Cl (stereo not drawn) | 770 nM
24 | CC(=O)N(Cc1c(Cl)cccc1Cl)c1cccn2c(Br)c(C)nc12 | > 100000 nM
25 | Cc1nc2c(OCc3c(Cl)cccc3Cl)cccn2c1Br | 230 nM
26 | Cc1nc2c(COc3c(Cl)cccc3Cl)cccn2c1Br | > 100000 nM
27 | COc1ccc(Cl)c(COc2cccn3c(Br)c(C)nc23)c1Cl | 540 nM
28 | CC(=O)Nc1ccc(Cl)c(COc2cccn3c(Br)c(C)nc23)c1Cl | 1800 nM
29 | Cc1nc2c(C(=O)Nc3c(Cl)cccc3Cl)cccn2c1Br | > 100000 nM
30 | Cc1nc2c(OCc3c(Cl)ccc(Cl)c3Cl)cccn2c1Br | 490 nM
31 | Cc1cn2cccc(OCc3c(Cl)cccc3Cl)c2n1 | 4500 nM

Row | Compound | IC50
32 | CC(=O)N(C)c1c(Cl)cc(Cl)c(COc2cccn3c(Br)c(C)nc23)c1Cl | 420 nM
33 | Cc1nc2c(OCc3c(Cl)ccc([N+](=O)[O-])c3Cl)cccn2c1Br | 42 nM
34 | Cc1nc2c(OCc3c(Cl)cccc3Cl)cccn2c1Cl | 200 nM
35 | CCc1cn2cccc(OCc3c(Cl)cccc3Cl)c2n1 | 10000 nM
36 | Cc1nc2c(C(=O)Oc3c(Cl)cccc3Cl)cccn2c1Br | > 100000 nM
37 | Cc1nc2c(OCc3c(F)cccc3F)cccn2c1Cl | 1800 nM
38 | Cc1nc2c(OCc3c(Br)cccc3Br)cccn2c1Cl | 1700 nM
39 | Cc1nc2c(/C=C/c3c(Cl)cccc3Cl)cccn2c1Br | > 100000 nM
40 | Cc1nc2c(NCc3c(Cl)cccc3Cl)cccn2c1Cl | 1200 nM
41 | CCn1c(C)cc(C#N)c1-c1ccc(COc2cc(C)nc3ccccc23)cc1 | 31000 nM
42 | Cc1nc2c(NC(=O)c3c(Cl)cccc3Cl)cccn2c1Cl | > 100000 nM
43 | FC(F)(F)c1cn2cccc(OCc3c(Cl)cccc3Cl)c2n1 | > 100000 nM
44 | Cc1nc2c(OCc3c(Cl)ccc(N)c3Cl)cccn2c1Br | 1500 nM
45 | CCCNC(=O)NCC(=O)N(C)c1ccc(Cl)c(COc2cccn3c(Br)c(C)nc23)c1Cl | 26 nM
46 | CCCCC(=O)NCC(=O)N(C)c1ccc(Cl)c(COc2cccn3c(Br)c(C)nc23)c1Cl | 7.8 nM

More lines, now with the values ahead:

Row | IC50 | Compound
47 | 8.9 nM | CCCC(=O)NCC(=O)N(C)c1ccc(Cl)c(COc2cccn3c(Br)c(C)nc23)c1Cl
48 | 380 nM | Cc1nc2c(OCc3c(Cl)ccc(N(C)C(=O)CN)c3Cl)cccn2c1Br
49 | 1400 nM | COC(=O)N(C)c1ccc(Cl)c(COc2cccn3c(Br)c(C)nc23)c1Cl
50 | 580 nM | COCC(=O)N(C)c1ccc(Cl)c(COc2cccn3c(Br)c(C)nc23)c1Cl
51 | 16 nM | CC(=O)NCC(=O)N(C)c1ccc(Cl)c(COc2cccn3c(Br)c(C)nc23)c1Cl
52 | 150 nM | CCN(C(C)=O)c1ccc(Cl)c(COc2cccn3c(Br)c(C)nc23)c1Cl
53 | 410 nM | CCN(C)c1ccc(Cl)c(COc2cccn3c(Br)c(C)nc23)c1Cl
54 | 500 nM | CC(=O)OCC(=O)N(C)c1ccc(Cl)c(COc2cccn3c(Br)c(C)nc23)c1Cl
55 | 72 nM | CCC(=O)N(C)c1ccc(Cl)c(COc2cccn3c(Br)c(C)nc23)c1Cl
56 | 9 nM | CCNC(=O)NCC(=O)N(C)c1ccc(Cl)c(COc2cccn3c(Br)c(C)nc23)c1Cl
57 | 1600 nM | CC(=O)N(C)CC(=O)N(C)c1ccc(Cl)c(COc2cccn3c(Br)c(C)nc23)c1Cl
58 | 810 nM | CC(=O)NCCC(=O)N(C)c1ccc(Cl)c(COc2cccn3c(Br)c(C)nc23)c1Cl
59 | 350 nM | CNC(=O)N(C)c1ccc(Cl)c(COc2cccn3c(Br)c(C)nc23)c1Cl
60 | 54 nM | CC(=O)N(C)c1ccc(Cl)c(COc2cccn3c(Br)c(C)nc23)c1Cl
61 | 19 nM | CCC(=O)NCC(=O)N(C)c1ccc(Cl)c(COc2cccn3c(Br)c(C)nc23)c1Cl
62 | 580 nM | Cc1nc2c(OCc3c(Cl)ccc(N(C)C(=O)CNS(C)(=O)=O)c3Cl)cccn2c1Br
63 | 46 nM | CNC(=O)NCC(=O)N(C)c1ccc(Cl)c(COc2cccn3c(Br)c(C)nc23)c1Cl
64 | 16 nM | CC(=O)NCC(=O)N(C)c1ccc(Cl)c(COc2cccn3c(Br)c(C)nc23)c1Cl.Cl

Tested on: Cavia porcellus
Experiment: In vivo functional antagonistic activity against BK-induced bronchoconstriction in guinea pigs at an oral dose of 1 mg/kg.
Conditions: not given
How it was run: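 Male Hartley guinea pigs (470-750 g), fasted, anesthetized with pentobarbital (30 mg/kg ip), ventilated, given alcuronium iv and propranolol sc. BK (5 μg/kg iv) raised pulmonary insufflation pressure, measured by modified Konzett–Rössler. Compound in 0.5% methylcellulose, or vehicle, was given by oesophageal cannula. BK was repeated 30 min later. Response expressed as ΔPIP after drug over ΔPIP before drug ×100; Student's t-test vs control.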

Row | Compound | inhibition in vivo at 1 mg/kg
65 | CCCC(=O)NCC(=O)N(C)c1ccc(Cl)c(COc2cccn3c(Br)c(C)nc23)c1Cl | 52.7%
66 | Cc1nc2c(OCc3c(Cl)ccc(N(C)C(=O)CNC(=O)CN(C)C)c3Cl)cccn2c1Br | 72.4%
67 | CCNC(=O)NCC(=O)N(C)c1ccc(Cl)c(COc2cccn3c(Br)c(C)nc23)c1Cl | 57.2%
68 | CCC(=O)NCC(=O)N(C)c1ccc(Cl)c(COc2cccn3c(Br)c(C)nc23)c1Cl | 48.4%
69 | Cc1nc2c(OCc3c(Cl)ccc(N(C)C(=O)CNS(C)(=O)=O)c3Cl)cccn2c1Br | 48.4%
70 | CCCNC(=O)NCC(=O)N(C)c1ccc(Cl)c(COc2cccn3c(Br)c(C)nc23)c1Cl | 62.4%
71 | CCCCC(=O)NCC(=O)N(C)c1ccc(Cl)c(COc2cccn3c(Br)c(C)nc23)c1Cl | 29.7%
72 | CNC(=O)NCC(=O)N(C)c1ccc(Cl)c(COc2cccn3c(Br)c(C)nc23)c1Cl | 41.5%
73 | CC(=O)NCC(=O)N(C)c1ccc(Cl)c(COc2cccn3c(Br)c(C)nc23)c1Cl.Cl | 62.3%
